Published values from different studies.
Lines come from different studies, so protocols differ. pIC50: −log10 of the molar value. In brackets after ≈: the same amount, converted by molar mass.

Structure (SMILES)	organism	test	test system	conditions	measurement	value
OC(Cn1cncn1)(Cn1cncn1)c1ccc(F)cc1F	Kluyveromyces marxianus	microbial growth, broth dilution	–	24 h	MIC90	1 µg/mL (≈ 3.27 µM)
O=C(Nc1ccccc1-c1ccc(F)c(F)c1)c1nccnc1C(F)(F)F	Mycosphaerella arachidis	microbial growth	–	–	EC50	0.12 µg/mL (≈ 0.316 µM)
C=CCON(C(=O)c1cc([N+](=O)[O-])cc(C(F)(F)F)c1)C1CC(=O)N1SC (stereo not drawn)	Mycolicibacterium vaccae	microbial growth	–	–	MIC	6.25 µM
O=C(O)c1cn(C2CC2)c2cc(N3CCNCC3)c(F)cc2c1=O	Mycolicibacterium vaccae	microbial growth	10670	1000 µg/mL	inhibition zone	21 mm
O=C1CC(N(OCc2ccccc2)C(=O)c2cc([N+](=O)[O-])cc(C(F)(F)F)c2)N1 (stereo not drawn)	Mycolicibacterium vaccae	microbial growth	–	–	MIC	6.25 µM
Cc1cc(CCCOc2c(C)cc(-c3noc(C(F)(F)F)n3)cc2C)on1	Enterovirus	cytopathic effect, inhibitor	HeLa	–	pIC50	7.30
CCCCCCCCCCCC(=O)Oc1c(C)c(O)c(C(=O)/C=C/c2ccccc2)c(OC)c1C	Pseudomonas aeruginosa	microbial killing, broth dilution	ATCC27853	–	MBC	> 5000 µg/mL
CC1(C)S[C@@H]2[C@H](NC(=O)[C@H](N)c3ccccc3)C(=O)N2[C@H]1C(=O)O	Limosilactobacillus reuteri	microbial growth, broth dilution	ATCC23272	–	MIC	1 µg/mL
Nc1nc(-c2ccccc2)nc2[nH]nc(Nc3ccc(C(F)(F)F)cc3)c12	Enterovirus	cytopathic effect	HeLa	–	pIC50	5.34
